Measured values taken from ChEMBL document CHEMBL1140412, “F-18 stilbenes as PET imaging agents for detecting beta-amyloid plaques in the brain” (J Med Chem, 2005).
Blank lines part the entries; values can stand above or below the compound they belong to.

Tests used:
[1] = target: Amyloid-beta precursor protein (Homo sapiens, UniProt P05067); experiment: Inhibition constant for I-125-IMPY binding to amyloid plaques in Alzheimers disease brain homogenates; format: tissue-based
Outline: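 Competition binding in pooled postmortem AD cortical homogenates (dissected gray/white matter, ~100 mg wet tissue/ml PBS pH 7.4; 20-50 μg per tube). [¹²⁵I]IMPY at 0.04-0.06 nM; inhibitors 10^-5-10^-10 M in PBS with 0.1% BSA. Nonspecific binding with 600 nM IMPY. Incubated 2 hr at 37°C, GF/B filtration, PBS washes, gamma counting. Ki from nonlinear regression.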

[2] = Biodistribution in ICR mouse lung 1 hr after iv injection of [18F]-compound in 0.1% bovine serum albumin solution, n = 3; format: ADME, organism-based; conditions: in vivo
Outline: (§1)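 Male ICR mice (22-25 g) under isoflurane anesthesia received 0.15 mL of 0.1% BSA solution containing 5-10 μCi [¹⁸F]tracer by tail-vein injection; n = 3 per time point. Killed by cervical dislocation, organs removed, weighed and gamma-counted. %dose/g derived from sample counts vs. diluted initial dose; blood total activity assumed as 7% of body weight. Mean ± SD.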

[3] = Biodistribution in ICR mouse lung 2 min. after iv injection of [18F]-compound in 0.1% bovine serum albumin solution, n = 3; format: ADME, organism-based; conditions: in vivo; outline: as §1
[4] = Biodistribution in ICR mouse brain 2 min. after iv injection of [18F]-compound in 0.1% bovine serum albumin solution, n = 3; format: ADME, organism-based; conditions: in vivo; outline: as §1
[5] = Biodistribution in ICR mouse spleen 2 hr after iv injection of [18F]-compound in 0.1% bovine serum albumin solution, n = 3; format: ADME, organism-based; conditions: in vivo; outline: as §1
[6] = Biodistribution in ICR mouse skin 2 min. after iv injection of [18F]-compound in 0.1% bovine serum albumin solution, n = 3; format: ADME, organism-based, Zone of skin; conditions: in vivo; outline: as §1
[7] = Biodistribution in ICR mouse kidney 30 min. after iv injection of [18F]-compound in 0.1% bovine serum albumin solution, n = 3; format: ADME, organism-based; conditions: in vivo, 0.5 h; outline: as §1
[8] = Biodistribution in ICR mouse liver 1 hr after iv injection of [18F]-compound in 0.1% bovine serum albumin solution, n = 3; format: ADME, organism-based; conditions: in vivo; outline: as §1
[9] = Biodistribution in ICR mouse brain 1 hr after iv injection of [18F]-compound in 0.1% bovine serum albumin solution, n = 3; format: ADME, organism-based; conditions: in vivo; outline: as §1
[10] = Biodistribution in ICR mouse blood 2 hr after iv injection of [18F]-compound in 0.1% bovine serum albumin solution, n = 3; format: ADME, organism-based; conditions: in vivo; outline: as §1
[11] = Biodistribution in ICR mouse brain 2 hr after iv injection of [18F]-compound in 0.1% bovine serum albumin solution, n = 3; format: ADME, organism-based; conditions: in vivo; outline: as §1
[12] = Biodistribution in ICR mouse spleen 2 min. after iv injection of [18F]-compound in 0.1% bovine serum albumin solution, n = 3; format: ADME, organism-based; conditions: in vivo; outline: as §1
[13] = Biodistribution in ICR mouse lung 2 hr after iv injection of [18F]-compound in 0.1% bovine serum albumin solution, n = 3; format: ADME, organism-based; conditions: in vivo; outline: as §1
[14] = Biodistribution in ICR mouse kidney 2 hr after iv injection of [18F]-compound in 0.1% bovine serum albumin solution, n = 3; format: ADME, organism-based; conditions: in vivo; outline: as §1
[15] = Biodistribution in ICR mouse blood 30 min. after iv injection of [18F]-compound in 0.1% bovine serum albumin solution, n = 3; format: ADME, organism-based; conditions: in vivo, 0.5 h; outline: as §1
[16] = Biodistribution in ICR mouse liver 2 min. after iv injection of [18F]-compound in 0.1% bovine serum albumin solution, n = 3; format: ADME, organism-based; conditions: in vivo; outline: as §1
[17] = Biodistribution in ICR mouse bone 1 hr after iv injection of [18F]-compound in 0.1% bovine serum albumin solution, n = 3; format: ADME, organism-based, Bone element; conditions: in vivo; outline: as §1
[18] = Biodistribution in ICR mouse liver 30 min. after iv injection of [18F]-compound in 0.1% bovine serum albumin solution, n = 3; format: ADME, organism-based; conditions: in vivo, 0.5 h; outline: as §1
[19] = Biodistribution in ICR mouse spleen 30 min. after iv injection of [18F]-compound in 0.1% bovine serum albumin solution, n = 3; format: ADME, organism-based; conditions: in vivo, 0.5 h; outline: as §1
[20] = Biodistribution in ICR mouse skin 30 min. after iv injection of [18F]-compound in 0.1% bovine serum albumin solution, n = 3; format: ADME, organism-based, Zone of skin; conditions: in vivo, 0.5 h; outline: as §1
[21] = Biodistribution in ICR mouse heart 2 hr after iv injection of [18F]-compound in 0.1% bovine serum albumin solution, n = 3; format: ADME, organism-based; conditions: in vivo; outline: as §1
[22] = Biodistribution in ICR mouse blood 1 hr after iv injection of [18F]-compound in 0.1% bovine serum albumin solution, n = 3; format: ADME, organism-based; conditions: in vivo; outline: as §1
[23] = Biodistribution in ICR mouse heart 2 min. after iv injection of [18F]-compound in 0.1% bovine serum albumin solution, n = 3; format: ADME, organism-based; conditions: in vivo; outline: as §1
[24] = Biodistribution in ICR mouse blood 2 min. after iv injection of [18F]-compound in 0.1% bovine serum albumin solution, n = 3; format: ADME, organism-based; conditions: in vivo; outline: as §1
[25] = Biodistribution in ICR mouse brain 30 min. after iv injection of [18F]-compound in 0.1% bovine serum albumin solution, n = 3; format: ADME, organism-based; conditions: in vivo, 0.5 h; outline: as §1
[26] = Biodistribution in ICR mouse spleen 1 hr after iv injection of [18F]-compound in 0.1% bovine serum albumin solution, n = 3; format: ADME, organism-based; conditions: in vivo; outline: as §1
[27] = Biodistribution in ICR mouse liver 2 hr after iv injection of [18F]-compound in 0.1% bovine serum albumin solution, n = 3; format: ADME, organism-based; conditions: in vivo; outline: as §1
[28] = Biodistribution in ICR mouse heart 30 min. after iv injection of [18F]-compound in 0.1% bovine serum albumin solution, n = 3; format: ADME, organism-based; conditions: in vivo, 0.5 h; outline: as §1
[29] = Biodistribution in ICR mouse kidney 2 min. after iv injection of [18F]-compound in 0.1% bovine serum albumin solution, n = 3; format: ADME, organism-based; conditions: in vivo; outline: as §1
[30] = Biodistribution in ICR mouse bone 2 hr after iv injection of [18F]-compound in 0.1% bovine serum albumin solution, n = 3; format: ADME, organism-based, Bone element; conditions: in vivo; outline: as §1
[31] = Biodistribution in ICR mouse skin 2 hr after iv injection of [18F]-compound in 0.1% bovine serum albumin solution, n = 3; format: ADME, organism-based, Zone of skin; conditions: in vivo; outline: as §1
[32] = Biodistribution in ICR mouse kidney 1 hr after iv injection of [18F]-compound in 0.1% bovine serum albumin solution, n = 3; format: ADME, organism-based; conditions: in vivo; outline: as §1
[33] = Biodistribution in ICR mouse muscle 2 min. after iv injection of [18F]-compound in 0.1% bovine serum albumin solution, n = 3; format: ADME, organism-based, Muscle tissue; conditions: in vivo; outline: as §1
[34] = Biodistribution in ICR mouse bone 2 min. after iv injection of [18F]-compound in 0.1% bovine serum albumin solution, n = 3; format: ADME, organism-based, Bone element; conditions: in vivo; outline: as §1
[35] = Biodistribution in ICR mouse muscle 2 hr after iv injection of [18F]-compound in 0.1% bovine serum albumin solution, n = 3; format: ADME, organism-based, Muscle tissue; conditions: in vivo; outline: as §1
[36] = Biodistribution in ICR mouse muscle 1 hr after iv injection of [18F]-compound in 0.1% bovine serum albumin solution, n = 3; format: ADME, organism-based, Muscle tissue; conditions: in vivo; outline: as §1
[37] = Biodistribution in ICR mouse bone 30 min. after iv injection of [18F]-compound in 0.1% bovine serum albumin solution, n = 3; format: ADME, organism-based, Bone element; conditions: in vivo, 0.5 h; outline: as §1
[38] = Biodistribution in ICR mouse muscle 30 min. after iv injection of [18F]-compound in 0.1% bovine serum albumin solution, n = 3; format: ADME, organism-based, Muscle tissue; conditions: in vivo, 0.5 h; outline: as §1
[39] = Biodistribution in ICR mouse skin 1 hr after iv injection of [18F]-compound in 0.1% bovine serum albumin solution, n = 3; format: ADME, organism-based, Zone of skin; conditions: in vivo; outline: as §1
[40] = Biodistribution in ICR mouse heart 1 hr after iv injection of [18F]-compound in 0.1% bovine serum albumin solution, n = 3; format: ADME, organism-based; conditions: in vivo; outline: as §1
[41] = Biodistribution in ICR mouse lung 30 min. after iv injection of [18F]-compound in 0.1% bovine serum albumin solution, n = 3; format: ADME, organism-based; conditions: in vivo, 0.5 h; outline: as §1

Amyloid-beta precursor protein, sequence (P05067 whole entry): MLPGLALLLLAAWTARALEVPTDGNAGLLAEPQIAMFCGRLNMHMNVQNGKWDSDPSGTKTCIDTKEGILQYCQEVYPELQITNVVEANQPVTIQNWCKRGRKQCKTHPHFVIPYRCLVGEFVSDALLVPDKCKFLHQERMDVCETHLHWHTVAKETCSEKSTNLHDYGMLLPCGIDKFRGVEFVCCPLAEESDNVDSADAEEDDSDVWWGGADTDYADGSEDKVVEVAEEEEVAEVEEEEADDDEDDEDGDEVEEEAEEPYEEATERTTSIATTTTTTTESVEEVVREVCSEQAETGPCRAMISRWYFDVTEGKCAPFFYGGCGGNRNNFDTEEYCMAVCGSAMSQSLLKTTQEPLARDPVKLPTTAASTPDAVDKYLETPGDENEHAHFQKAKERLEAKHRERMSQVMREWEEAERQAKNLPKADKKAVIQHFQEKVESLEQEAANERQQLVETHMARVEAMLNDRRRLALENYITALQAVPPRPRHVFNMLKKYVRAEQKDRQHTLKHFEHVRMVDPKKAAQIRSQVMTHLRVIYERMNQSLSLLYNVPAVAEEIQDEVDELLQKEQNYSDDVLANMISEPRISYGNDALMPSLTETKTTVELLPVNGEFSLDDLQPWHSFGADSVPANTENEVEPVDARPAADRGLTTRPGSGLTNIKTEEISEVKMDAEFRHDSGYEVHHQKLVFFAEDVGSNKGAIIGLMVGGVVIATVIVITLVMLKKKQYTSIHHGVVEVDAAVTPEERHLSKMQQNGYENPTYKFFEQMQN

Structure (SMILES): CN(C)c1ccc(/C=C/c2ccc(O)cc2)cc1
Ki [1]: 1.1 nM

Structure (SMILES): CN(C)c1ccc(/C=C/c2ccc(OCC(CO)C[18F])cc2)cc1 (stereo not given)
Biodistribution [2]: 5 %Dose/g
Biodistribution [3]: 93.4 %Dose/g
Biodistribution [4]: 5.55 %Dose/g
Biodistribution [5]: 0.99 %Dose/g
Biodistribution [6]: 0.67 %Dose/g
Biodistribution [7]: 4.64 %Dose/g
Biodistribution [8]: 13.46 %Dose/g
Biodistribution [9]: 2.97 %Dose/g
Biodistribution [10]: 1.18 %Dose/g
Biodistribution [11]: 1.37 %Dose/g
Biodistribution [12]: 4.43 %Dose/g
Biodistribution [13]: 3.74 %Dose/g
Biodistribution [14]: 2.19 %Dose/g
Biodistribution [15]: 1.65 %Dose/g
Biodistribution [16]: 14.13 %Dose/g
Biodistribution [17]: 6.5 %Dose/g
Ki [1]: 15 nM
Biodistribution [18]: 14.65 %Dose/g
Biodistribution [19]: 2.45 %Dose/g
Biodistribution [20]: 1.69 %Dose/g
Biodistribution [21]: 0.91 %Dose/g
Biodistribution [22]: 1.51 %Dose/g
Biodistribution [23]: 10.43 %Dose/g
Biodistribution [24]: 1.79 %Dose/g
Biodistribution [25]: 5.21 %Dose/g
Biodistribution [26]: 1.24 %Dose/g
Biodistribution [27]: 9.51 %Dose/g
Biodistribution [28]: 2.76 %Dose/g
Biodistribution [29]: 13.32 %Dose/g
Biodistribution [30]: 8.63 %Dose/g
Biodistribution [31]: 1 %Dose/g
Biodistribution [32]: 2.97 %Dose/g
Biodistribution [33]: 0.84 %Dose/g
Biodistribution [34]: 1.57 %Dose/g
Biodistribution [35]: 0.66 %Dose/g
Biodistribution [36]: 1.22 %Dose/g
Biodistribution [37]: 2.06 %Dose/g
Biodistribution [38]: 1.53 %Dose/g
Biodistribution [39]: 1.65 %Dose/g
Biodistribution [40]: 1.45 %Dose/g
Biodistribution [41]: 12.93 %Dose/g

Structure (SMILES): CN(C)c1ccc(/C=C/c2ccc(OCC(CO)CO)cc2)cc1
Ki [1]: 38 nM

Continued, values first:

Ki [1]: 80 nM
Structure (SMILES): CN(C)c1ccc(/C=C/c2ccc(OCC(CO)Cc3ccc(Br)cc3)cc2)cc1 (stereo not given)

Ki [1]: 15 nM
Structure (SMILES): Nc1ccc(/C=C/c2ccc(OCC(CO)CF)cc2)cc1 (stereo not given)
